The entries come from a sample that favours hits as a whole.
H69AR growth 86K: blocks growth of human H69AR lung tumor cells. actives 6% (n = 85,000). AID 598. viability, % at 10 µM. H69AR lung tumor viability, ATP luminescence, 72 h; active compounds read low;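 active = viability at or below 40%; inactive = viability above 40%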;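 also: multidrug resistant small cell line overexpressing MRP-1 efflux transporter; 100% = mean luminescence of untreated control wells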
HUVEC inhibit: inhibitors of human endothelial cell proliferation; HUVEC proliferation, CellTiter-Glo luminescence, 72 h; active compounds read low; viability, % at 10 µM (by protocol); actives 1.1% (n = 86,000);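 active = viability at or below 30%; inactive = viability above 30%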;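 also: 100% = median luminescence of DMSO-only cell control wells on each plate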
bCat KO growth: beta-catenin-lacking colon tumor cell growth suppression; viability, % at 10 µM; HCT116 beta-catenin knockout viability, CellTiter-Glo, 60 h; active compounds read low; actives 1.5% (n = 140,000); AID 818;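 active = viability at or under a set limit, the compound median less 4 SD, cut at about 6% in these data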;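 also: 0% = Hyamine 1622 control at 20 µM and 100% = untreated cell control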
Lung fibro prol: blocks proliferation of human lung fibroblasts. LL 47 human lung fibroblast viability, ATP luminescence; active compounds read low. actives 1.1% (n = 85,000). viability, % at 10 µM;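 active = viability at or below 50% in the single dose screen; inactive = viability above 50%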;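 also: compound exposure lasted 72 h before the ATP readout; 100% = median luminescence of untreated cell-only wells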
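Test system: LL 47 human lung fibroblasts / Incubation: 72 h compound exposure at 37 °C after overnight plating / Technique: luminescent ATP detection, CellTiter-Glo / Compound dosing: 0.1% DMSO in all compound wells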
HCT116 PTEN-null: suppresses growth of cells with PTEN deletion; AID 827; actives 1.2% (n = 140,000); HCT116 PTEN-null viability, CellTiter-Glo, 60 h; active compounds read low; viability, % at 10 µM;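 active = viability at or below a set limit, 4 SD under the median of all tested compounds, cut at about 3.7% in these data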;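 also: PTEN knockout HCT116 line with beta catenin targeted HCT116 as companion control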
The depositor's hits bear a star; . = no result given.

SMILES | H69AR growth 86K | HUVEC inhibit | bCat KO growth | Lung fibro prol | HCT116 PTEN-null
CCCN(CCC)S(=O)(=O)c1ccc(C(=O)Nc2nc(-c3ccccc3)c(C(=O)OCC)s2)cc1 | . | . | 76 | . | 80
Cc1ccc(-n2[nH]c(C)c(/C=N/c3ccccn3)c2=O)cc1 | 80 | 63 | 55 | . | 58
C=CCn1c(SCC(=O)c2[nH]c(C)c(C(=O)OCC)c2C)nc2scc(-c3ccc(OC)cc3)c2c1=O | . | . | 1.7* | . | 1.6*
Cc1ccc(-c2csc3ncnc(Sc4nnc(CN5CCCCCC5=O)o4)c23)cc1 | -0.2* | 61 | 1.9* | 31* | 1.7*
CN1CCN(Cn2cc(/C=C/C(=O)c3ccccc3)c3ccccc32)CC1 | 12* | 66 | 74 | 92 | 83
COc1cccc(C(=O)NCC(=O)OCC(=O)Nc2cc(OC)c([N+](=O)[O-])cc2C)c1 | . | . | 96 | . | 100
CCOC(=O)C1=C(CSc2nc(-c3ccccc3)ccc2C#N)OC(N)=C(C#N)C1c1ccc(OC)cc1 (configuration not stated) | 87 | 92 | 91 | 102 | 102
CC(C)C(=O)c1cn(CC(=O)N2CCCc3ccccc32)c2ccccc12 | 36* | 77 | 87 | 96 | 86
O=C(/C=C/c1ccccc1F)c1cccc([N+](=O)[O-])c1 | . | . | 3.2* | . | 2.6*
CC1CC(C)CN(c2ccc([N+](=O)[O-])cc2-c2nn[nH]n2)C1 (configuration not stated) | . | . | 97 | . | 95
CCN(CC)Cc1c(O)ccc2c([N+](=O)[O-])c(C)n(-c3ccc(OC)cc3)c12 | 39* | 64 | 79 | 93 | 83
Nc1ccc(C(=O)c2ccc3c(c2)OCCO3)cc1N | 36* | 98 | . | 96 | .
COc1ccc(Nc2ncnc3c2cnn3-c2ccccc2)cc1OC | 37* | 90 | 91 | 112 | 102
Cc1ccccc1OCCCN1C(=O)C(=O)c2cccc(C)c21 | 17* | 74 | 53 | 81 | 44
O=C1C2C3C=CC(C2C(=O)N1C1CCCCC1)C1C2C(=O)N(C4CCCCC4)C(=O)C2C31 (configuration not stated) | . | . | 85 | . | 89
O=c1oc2ccccc2nc1/C=C(O)/C=C\c1ccccc1 | . | . | 64 | . | 69
O=C1CN(C(=O)CSc2nc(-c3ccc(Cl)cc3)cs2)c2ccccc2N1 | . | . | 49 | . | 61
Cc1cc2cc(CCNC(=O)c3cccs3)c(=O)[nH]c2cc1C | . | . | 40 | . | 77
Clc1cccc(-c2nnc(-c3ccccc3)o2)c1 | . | . | 2.4* | . | 7
CCOc1ccc2[nH]c3c(N4CCN(c5ccccn5)CC4)ncnc3c2c1 | . | 52 | 60 | 85 | 50
c1cc2c(cc1C1CCCCC1)c1c3n2CCCNC3CCC1 (configuration not stated) | 1.3* | 2.7* | 0.5* | 2.6* | 0.7*
COC(=O)c1c(NC(NC(=O)c2ccccc2)(C(F)(F)F)C(F)(F)F)sc2c1CCN(C)C2 | . | . | 86 | . | 98
Cc1ccc(-n2nnc3c(=O)n(Cc4cccc(C)c4)cnc32)cc1 | 102 | 106 | 97 | 99 | 101
Cc1ccc(S(=O)(=O)c2ccc(Cl)cc2)cc1S(=O)(=O)N(C)CC(=O)O | . | . | 97 | . | 93
CCOc1ccc(-n2nnnc2-c2nc3ccccc3s2)cc1 | . | . | 3.3* | . | 3.1*
SMILES | H69AR growth 86K | HUVEC inhibit | bCat KO growth | Lung fibro prol | HCT116 PTEN-null
Cc1ccc(NC(=O)c2ccccc2O)cc1 | 81 | 96 | 61 | 94 | 51
COc1cc(-c2nc(-c3ccc(NC(=O)c4ccc5c(c4)OCO5)cc3)no2)cc(OC)c1OC | 13* | 28* | 87 | 73 | 88
CC(=O)c1nnn(-c2nc(N)nc(N(c3ccccc3)c3ccccc3)n2)c1C | 48 | 86 | 83 | 79 | 81
Cc1cc(/C=N/NC(=O)Cn2c3ccccc3c(=O)c3ccccc32)c(C)n1-c1ccc(Cl)cc1 | . | . | 93 | . | 91
CCN=c1sc(C(=O)NCCc2ccccc2)cc(=O)n1CC | 9.9* | 59 | 49 | 87 | 56
CC1CC(Nc2ccccc2)c2ccccc2N1C(=O)c1cccnc1 (configuration not stated) | 50 | 91 | 71 | 96 | 70
COC(=O)C1=C(C)N(c2ccc(S(N)(=O)=O)cc2)C(=O)C1 | . | . | 93 | . | 92
COc1ccccc1-c1c(C)nn2c(N3CCC(C(N)=O)CC3)cc(C)nc12 | 83 | 101 | 105 | 98 | 96
C=CCn1c(SCC(=O)NC(=O)NCc2ccco2)nc2sc(CC)cc2c1=O | 28* | 90 | 92 | 48* | 107
Cc1ccc(N2C(=N)/C(=C3/Nc4ccccc4S3)C(c3ccccc3)C2=O)cc1 (configuration not stated) | . | . | 2.8* | . | 1.8*
CCC1(C)Cc2c(sc3nc(SC)n(Cc4ccccc4)c(=O)c23)CO1 (configuration not stated) | 97 | 123 | 75 | 94 | 78

Screening results (PubChem)
